# Paper PMC6753935 (Journal of Clinical and Translational Science, 2019)
# Where two headings read alike, the source gives them in different places.
# How the values were obtained:
# [1] = Clinical pathology: complete blood counts; type: in vivo, cynomolgus monkey (Macaca fascicularis); conditions: arms 1, 2 and 5
# How it was run: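 Same six male monkeys, dosed IM, IV or SC across five arms. EDTA blood for complete counts was drawn pre-dose and at 30, 120 and 270 min post-dose in arms 1–2. Sampling was pre-dose and 15 min in arm 3, 45 min in arm 4, and 120 min in arm 5. Hematocrit and platelet count were recorded.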
# αIIbβ3 = αIIbβ3 (Homo sapiens, UniProt P05106+P08514); type: cell-based; conditions: five donors, p < 0.0001
# Chain of αIIbβ3 (P08514 32-887 limits assumed): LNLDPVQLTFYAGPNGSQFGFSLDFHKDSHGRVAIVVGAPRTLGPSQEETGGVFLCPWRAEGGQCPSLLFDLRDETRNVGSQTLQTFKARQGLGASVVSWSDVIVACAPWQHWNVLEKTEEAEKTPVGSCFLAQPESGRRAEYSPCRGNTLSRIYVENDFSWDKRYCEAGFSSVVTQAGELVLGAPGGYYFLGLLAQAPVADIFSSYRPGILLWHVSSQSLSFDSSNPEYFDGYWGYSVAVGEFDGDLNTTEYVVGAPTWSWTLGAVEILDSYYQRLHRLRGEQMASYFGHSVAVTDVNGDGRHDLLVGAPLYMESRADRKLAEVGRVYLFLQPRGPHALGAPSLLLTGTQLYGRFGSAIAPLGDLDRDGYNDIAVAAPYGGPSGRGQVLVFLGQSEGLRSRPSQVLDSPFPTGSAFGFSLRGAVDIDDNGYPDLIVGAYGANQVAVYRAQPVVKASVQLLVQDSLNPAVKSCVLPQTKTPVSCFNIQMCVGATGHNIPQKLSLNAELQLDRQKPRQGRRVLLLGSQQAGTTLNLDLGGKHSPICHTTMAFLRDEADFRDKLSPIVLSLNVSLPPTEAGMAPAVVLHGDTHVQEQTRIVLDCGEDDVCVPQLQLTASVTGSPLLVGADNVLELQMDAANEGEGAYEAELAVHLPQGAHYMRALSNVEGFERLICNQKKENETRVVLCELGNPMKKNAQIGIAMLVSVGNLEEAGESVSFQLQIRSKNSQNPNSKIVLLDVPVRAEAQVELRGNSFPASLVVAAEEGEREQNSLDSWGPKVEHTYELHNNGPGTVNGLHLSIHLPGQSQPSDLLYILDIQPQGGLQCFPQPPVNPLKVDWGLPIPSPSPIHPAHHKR
# Chain of αIIbβ3 (P08514 891-1039 partner limits assumed): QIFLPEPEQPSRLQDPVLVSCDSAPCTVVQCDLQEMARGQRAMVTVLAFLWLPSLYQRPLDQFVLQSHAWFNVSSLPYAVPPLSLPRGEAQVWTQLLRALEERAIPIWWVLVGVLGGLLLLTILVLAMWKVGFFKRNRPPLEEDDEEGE
# Chain of αIIbβ3 (P05106 27-788): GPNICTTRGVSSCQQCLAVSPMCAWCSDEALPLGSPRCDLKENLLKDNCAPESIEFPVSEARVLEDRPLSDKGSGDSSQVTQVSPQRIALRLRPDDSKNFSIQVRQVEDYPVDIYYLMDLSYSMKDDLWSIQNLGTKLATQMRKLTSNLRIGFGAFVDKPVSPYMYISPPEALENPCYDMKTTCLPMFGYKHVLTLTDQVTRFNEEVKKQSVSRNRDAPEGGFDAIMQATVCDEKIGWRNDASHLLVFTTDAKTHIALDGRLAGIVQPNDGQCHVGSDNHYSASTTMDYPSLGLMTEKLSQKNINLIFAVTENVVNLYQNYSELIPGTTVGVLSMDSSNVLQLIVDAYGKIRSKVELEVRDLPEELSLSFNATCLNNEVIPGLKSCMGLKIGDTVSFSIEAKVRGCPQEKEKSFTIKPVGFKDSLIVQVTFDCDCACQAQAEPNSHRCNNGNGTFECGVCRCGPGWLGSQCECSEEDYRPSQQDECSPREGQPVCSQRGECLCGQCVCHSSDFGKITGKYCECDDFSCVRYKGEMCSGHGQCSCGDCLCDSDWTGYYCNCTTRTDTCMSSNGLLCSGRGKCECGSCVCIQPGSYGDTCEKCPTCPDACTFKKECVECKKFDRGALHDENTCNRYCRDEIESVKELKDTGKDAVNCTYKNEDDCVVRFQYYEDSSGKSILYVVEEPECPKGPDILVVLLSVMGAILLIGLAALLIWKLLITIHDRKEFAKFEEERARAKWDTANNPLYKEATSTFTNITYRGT
# [2] = test system: platelets in platelet-rich plasma (PRP); experiment: Light transmission platelet aggregation, RUC-4 IC50 in NHP PRP; type: cell-based, cynomolgus monkey (Macaca fascicularis); conditions: read-out: RUC-4 IC50 for platelet aggregation in NHP, mean ± SD; 5 µM ADP, citrated PRP, initial slope, 4 animals
# [3] = test system: platelets in platelet-rich plasma (PRP); experiment: ADP-induced platelet aggregation in PRP from NHPs dosed with RUC-4 IM; type: in vivo, cynomolgus monkey (Macaca fascicularis)
# How it was run: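 Six adult male monkeys (3.6–4.8 y; two per dose) got a single unsedated IM injection (0.064 ml/kg) at 1, 1.93 or 3.86 mg/kg. Citrated blood was drawn pre-dose and at 30, 120 and 270 min, plus ~27 h at the top dose. PRP was adjusted to 3 × 10^5/μl with PPP. Light-transmission aggregation at 37°C with stirring, 5 µM ADP. Percent inhibition of the initial slope versus untreated sample.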
# [4] = test system: human platelets in platelet-rich plasma (PRP); experiment: In vitro platelet aggregation in PRP of healthy human volunteers; type: cell-based
# How it was run: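 Healthy donors' venous blood was anticoagulated with citrate (0.38% final), PPACK (0.1 or 0.3 mM final) or heparin (15.8 USP U/ml). PRP was spun at 650 × g for 4 min at room temperature. Aspirin 0.83 mM final for 10 min, then test compound (0.01–3 µM final) for 20 min. Aggregation induced by arachidonic acid 1.5 mM or ADP 5 µM. IC50 from initial-slope inhibition by Hill-equation fit.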
# [5] = Pharmacokinetics: RUC-4 whole blood concentrations after IM, SC; type: in vivo, cynomolgus monkey (Macaca fascicularis); conditions: for Bioavailability: compared to IV
# How it was run: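 Six male monkeys (two per dose: 1, 1.93, 3.86 mg/kg) received single IV, IM or SC injections (0.064 ml/kg; SC into the abdomen). Repeat arms spanned ~6 months with washout. Blood was sampled pre-dose and at 5–270 min, plus 1 min post-IV. Whole-blood levels measured by LC-MS/MS (HILIC; quadratic curve 5–5000 ng/ml). Non-compartmental analysis; bioavailability relative to IV.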
compound,measurement,setting,value
NCC(=O)Nc1cncc(-c2nn3c(=O)cc(N4CCNCC4)nc3s2)c1 [RUC-4],"Reductions in hematocrit, assessment",[1],considered consistent with the blood drawing from the animals
same,"Platelet counts, trend",[1]; possible exception animal 4 at 1.93 mg/kg IM,did not demonstrate obvious drug-related trends by dose or time after administration
same,Average correlation between inhibition of platelet aggregation and inhibition of PAC-1 binding,αIIbβ3,0.96
same,IC50,[2],0.807 ± 0.231 µM
same,Average inhibition of the initial slope of platelet aggregation in the two animals tested,"[3]; IM 1.00 mg/kg, 30 minutes",b (Values of whole blood RUC-4 levels corresponding to an average of >80% inhibition of the initial slope of platelet aggregation in the two animals tested.)
same,Average inhibition of the initial slope of platelet aggregation in the two animals tested,"[3]; IM 1.00 mg/kg, 120 minutes",c (Values of whole blood RUC-4 levels corresponding to an average of 0%–80% inhibition of the initial slope of platelet aggregation in the two animals tested.)
same,Average inhibition of the initial slope of platelet aggregation in the two animals tested,"[3]; IM 1.00 mg/kg, 270 minutes",c (Values of whole blood RUC-4 levels corresponding to an average of 0%–80% inhibition of the initial slope of platelet aggregation in the two animals tested.)
same,Average inhibition of the initial slope of platelet aggregation in the two animals tested,"[3]; IM 1.93 mg/kg, 30 minutes",b (Values of whole blood RUC-4 levels corresponding to an average of >80% inhibition of the initial slope of platelet aggregation in the two animals tested.)
same,Average inhibition of the initial slope of platelet aggregation in the two animals tested,"[3]; IM 1.93 mg/kg, 120 minutes",b (Values of whole blood RUC-4 levels corresponding to an average of >80% inhibition of the initial slope of platelet aggregation in the two animals tested.)
same,Average inhibition of the initial slope of platelet aggregation in the two animals tested,"[3]; IM 1.93 mg/kg, 270 minutes",c (Values of whole blood RUC-4 levels corresponding to an average of 0%–80% inhibition of the initial slope of platelet aggregation in the two animals tested.)
same,Average inhibition of the initial slope of platelet aggregation in the two animals tested,"[3]; IM 3.86 mg/kg, 30 minutes",b (Values of whole blood RUC-4 levels corresponding to an average of >80% inhibition of the initial slope of platelet aggregation in the two animals tested.)
same,Average inhibition of the initial slope of platelet aggregation in the two animals tested,"[3]; IM 3.86 mg/kg, 120 minutes",b (Values of whole blood RUC-4 levels corresponding to an average of >80% inhibition of the initial slope of platelet aggregation in the two animals tested.)
same,Average inhibition of the initial slope of platelet aggregation in the two animals tested,"[3]; IM 3.86 mg/kg, 270 minutes",c (Values of whole blood RUC-4 levels corresponding to an average of 0%–80% inhibition of the initial slope of platelet aggregation in the two animals tested.)
same,Inhibition of the initial slope of aggregation in response to ADP,"[3]; IM, all samples with whole blood RUC-4 concentration ≥ ~8 nM",> 80%
same,Inhibition of the initial slope of ADP-induced aggregation,"[3]; IM, all three doses (1.0, 1.93, 3.86 mg/kg), 30 minutes post-dosing",> 80%
same,"Difference in RUC-4 IC50, citrate versus heparin and PPACK",[4]; lower IC50 in PRP from citrate-anticoagulated blood,approximately twofold
same,IC50,"[4]; read-out: RUC-4 IC50, 20 µM TRAP, blood anticoagulated with PPACK (0.3 mM), n = 4",0.122 ± 0.017 µM
same,IC50,"[4]; read-out: RUC-4 IC50, 20 µM TRAP, blood anticoagulated with heparin (15.8 U/ml), n = 4",0.111 ± 0.007 µM
same,IC50,"[4]; read-out: RUC-4 IC50, 20 µM TRAP, blood anticoagulated with sodium citrate (0.38%), n = 4",0.066 ± 0.025 µM
same,IC50,"[4]; read-out: RUC-4 IC50, ADP 20 µM, blood anticoagulated with PPACK (0.1 mM), n = 5",0.102 ± 0.022 µM
same,IC50,"[4]; read-out: RUC-4 IC50, ADP 20 µM, blood anticoagulated with sodium citrate (0.38%), n = 5",0.054 ± 0.013 µM
same,IC50,"[4]; read-out: RUC-4 IC50, ADP (5 µM), aspirin (0.83 mM), mean of 5 patients",0.037 µM
same,IC50,"[4]; read-out: RUC-4 IC50, ADP (5 µM), aspirin (0.83 mM), patient 1",0.041 µM
same,IC50,"[4]; read-out: RUC-4 IC50, ADP (5 µM), aspirin (0.83 mM), patient 2",0.033 µM
same,IC50,"[4]; read-out: RUC-4 IC50, ADP (5 µM), aspirin (0.83 mM), patient 3",0.032 µM
same,IC50,"[4]; read-out: RUC-4 IC50, ADP (5 µM), aspirin (0.83 mM), patient 4",0.043 µM
same,IC50,"[4]; read-out: RUC-4 IC50, ADP (5 µM), aspirin (0.83 mM), patient 5",0.037 µM
same,IC50,"[4]; read-out: RUC-4 IC50, ADP (5 µM), vehicle, mean of 5 patients",0.04 µM
same,IC50,"[4]; read-out: RUC-4 IC50, ADP (5 µM), vehicle, patient 1",0.052 µM
same,IC50,"[4]; read-out: RUC-4 IC50, ADP (5 µM), vehicle, patient 2",0.038 µM
same,IC50,"[4]; read-out: RUC-4 IC50, ADP (5 µM), vehicle, patient 3",0.034 µM
same,IC50,"[4]; read-out: RUC-4 IC50, ADP (5 µM), vehicle, patient 4",0.047 µM
same,IC50,"[4]; read-out: RUC-4 IC50, ADP (5 µM), vehicle, patient 5",0.031 µM
same,IC50,"[4]; read-out: RUC-4 IC50, arachidonic acid (1.5 mM), vehicle, mean of 5 patients",0.061 µM
same,IC50,"[4]; read-out: RUC-4 IC50, arachidonic acid (1.5 mM), vehicle, patient 1",0.067 µM
same,IC50,"[4]; read-out: RUC-4 IC50, arachidonic acid (1.5 mM), vehicle, patient 2",0.052 µM
same,IC50,"[4]; read-out: RUC-4 IC50, arachidonic acid (1.5 mM), vehicle, patient 3",0.041 µM
same,IC50,"[4]; read-out: RUC-4 IC50, arachidonic acid (1.5 mM), vehicle, patient 4",0.072 µM
same,IC50,"[4]; read-out: RUC-4 IC50, arachidonic acid (1.5 mM), vehicle, patient 5",0.071 µM
same,IC50,"[4]; read-out: RUC-4 IC50 for ADP-induced aggregation, ADP 5 µM, aspirin-treated platelets (0.83 mM), citrated PRP",0.037 ± 0.005 µM
same,Time to peak level,[5]; 1.0 mg/kg SC,15 min
same,Time to peak blood levels,[5]; IM,≤ 5 min
same,T1/2,[5]; IM 1.00 mg/kg,16.8 min
same,Whole blood level,"[5]; IM 1.00 mg/kg, 5 minutes",3.415 µM
same,Whole blood level,"[5]; IM 1.00 mg/kg, 15 minutes",2.118 µM
same,Whole blood level,"[5]; IM 1.00 mg/kg, 30 minutes",0.164 µM
same,Whole blood level,"[5]; IM 1.00 mg/kg, 45 minutes",0.236 µM
same,Whole blood level,"[5]; IM 1.00 mg/kg, 120 minutes",< 0.008 µM
same,Whole blood level,"[5]; IM 1.00 mg/kg, 270 minutes",< 0.007 µM
same,Bioavailability,[5]; IM 1.00 mg/kg,1.2
same,T1/2,[5]; IM 1.93 mg/kg,16.8 min
same,Whole blood level,"[5]; IM 1.93 mg/kg, 5 minutes",3.796 µM
same,Whole blood level,"[5]; IM 1.93 mg/kg, 15 minutes",3.692 µM
same,Whole blood level,"[5]; IM 1.93 mg/kg, 30 minutes",0.297 µM
same,Whole blood level,"[5]; IM 1.93 mg/kg, 45 minutes",0.333 µM
same,Whole blood level,"[5]; IM 1.93 mg/kg, 120 minutes",0.008 µM
same,Whole blood level,"[5]; IM 1.93 mg/kg, 270 minutes",< 0.007 µM
same,Bioavailability,[5]; IM 1.93 mg/kg,0.80
same,T1/2,[5]; IM 3.86 mg/kg,31.8 min
same,Whole blood level,"[5]; IM 3.86 mg/kg, 5 minutes",16.009 µM
same,Whole blood level,"[5]; IM 3.86 mg/kg, 15 minutes",8.783 µM
same,Whole blood level,"[5]; IM 3.86 mg/kg, 30 minutes",0.837 µM
same,Whole blood level,"[5]; IM 3.86 mg/kg, 45 minutes",0.952 µM
same,Whole blood level,"[5]; IM 3.86 mg/kg, 120 minutes",0.016 µM
same,Whole blood level,"[5]; IM 3.86 mg/kg, 270 minutes",< 0.007 µM
same,Bioavailability,[5]; IM 3.86 mg/kg,0.88
same,Time to peak levels,"[5]; IM and SC, all doses except 1.0 mg/kg SC",≤ 5 min
same,Time to peak blood levels,[5]; SC,≤ 5 min
same,T1/2,[5]; SC 1.00 mg/kg,33.6 min
same,Whole blood level,"[5]; SC 1.00 mg/kg, 5 minutes",0.746 µM
same,Whole blood level,"[5]; SC 1.00 mg/kg, 15 minutes",0.819 µM
same,Whole blood level,"[5]; SC 1.00 mg/kg, 30 minutes",0.497 µM
same,Whole blood level,"[5]; SC 1.00 mg/kg, 45 minutes",0.241 µM
same,Whole blood level,"[5]; SC 1.00 mg/kg, 120 minutes",0.077 µM
same,Bioavailability,[5]; SC 1.00 mg/kg,0.55
same,T1/2,[5]; SC 1.93 mg/kg,24.6 min
same,Whole blood level,"[5]; SC 1.93 mg/kg, 5 minutes",3.445 µM
same,Whole blood level,"[5]; SC 1.93 mg/kg, 15 minutes",3.056 µM
same,Whole blood level,"[5]; SC 1.93 mg/kg, 30 minutes",1.295 µM
same,Whole blood level,"[5]; SC 1.93 mg/kg, 45 minutes",0.551 µM
same,Whole blood level,"[5]; SC 1.93 mg/kg, 120 minutes",0.104 µM
same,Bioavailability,[5]; SC 1.93 mg/kg,0.78
same,T1/2,[5]; SC 3.86 mg/kg,23.4 min
same,Whole blood level,"[5]; SC 3.86 mg/kg, 5 minutes",6.036 µM
same,Whole blood level,"[5]; SC 3.86 mg/kg, 15 minutes",5.310 µM
same,Whole blood level,"[5]; SC 3.86 mg/kg, 30 minutes",3.523 µM
same,Whole blood level,"[5]; SC 3.86 mg/kg, 45 minutes",1.098 µM
same,Whole blood level,"[5]; SC 3.86 mg/kg, 120 minutes",0.225 µM
same,Bioavailability,[5]; SC 3.86 mg/kg,0.60
same,Clinical observations,"IM, similar at all doses, all animals","some minor bruising and red, raised areas limited to site of injection (thigh) or venipuncture"
same,Clinical observations,"IV 1.93 mg/kg, one animal in arm 2",minor nose and gingival bleeding
same,Clinical observations,"IV 3.86 mg/kg, one animal in arm 2 and both animals in arm 3",vomited immediately after the IV injection
same,Clinical findings,"SC, resolved by ~24 hours post-dose",red discoloration of the skin at the venipuncture and administration sites and bruising at sites of injection and inguinal areas
same,Tolerability,"all doses, IM, IV, SC",well tolerated
